Consider three molecules from ChEMBL document CHEMBL1126641, “Synthesis and opioid activity of dynorphin A-(1-13)NH2 analogues containing cis- and trans-4-aminocyclohexanecarboxylic acid” (J Med Chem, 1993).

Several values for one entry are separate records, joined by “and”; a condition that tells them apart may be missing. Equal entries are not always repeated. Residues, ends and D or L forms follow the SMILES beside them.

The target of assay [1] is Delta-type opioid receptor (Rattus norvegicus, UniProt P33533). The assay is described as follows: Compound was tested for binding affinity towards delta-opioid receptor in rat forebrain membrane using [3H]DPDPE. The class given is cell membranes.
Delta-type opioid receptor, sequence (P33533 whole entry): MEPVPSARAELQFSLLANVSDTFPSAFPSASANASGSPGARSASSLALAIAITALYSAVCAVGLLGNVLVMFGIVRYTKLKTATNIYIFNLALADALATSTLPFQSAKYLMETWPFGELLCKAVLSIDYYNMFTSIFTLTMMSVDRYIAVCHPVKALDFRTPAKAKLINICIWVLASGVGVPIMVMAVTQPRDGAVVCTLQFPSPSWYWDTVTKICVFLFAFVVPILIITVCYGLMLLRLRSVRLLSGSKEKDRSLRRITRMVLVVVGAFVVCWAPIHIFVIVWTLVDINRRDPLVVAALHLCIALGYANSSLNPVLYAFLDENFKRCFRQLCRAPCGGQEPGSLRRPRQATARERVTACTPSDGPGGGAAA
Assay [2] concerns the target Kappa-type opioid receptor (Cavia porcellus, UniProt P41144). The assay is described as follows: Compound was tested for binding affinity towards kappa opioid receptor in guinea pig cerebellar membrane using [3H]bremazocine. It is filed as cell membranes, Cerebellum. An outline of the steps:
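Competitive inhibition of [3H]bremazocine binding to guinea pig cerebellar membranes. The incubation mixtures contained 100 nM DAMGO. Affinity is reported as Ki.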

The target in assay [3] is Mu-type opioid receptor (Rattus norvegicus, UniProt P33535). The assay is described as follows: Compound was tested for binding affinity towards mu-opioid receptor in rat forebrain membrane using [3H]DAMGO. It is filed as cell membranes.
Mu-type opioid receptor, sequence (P33535 whole entry): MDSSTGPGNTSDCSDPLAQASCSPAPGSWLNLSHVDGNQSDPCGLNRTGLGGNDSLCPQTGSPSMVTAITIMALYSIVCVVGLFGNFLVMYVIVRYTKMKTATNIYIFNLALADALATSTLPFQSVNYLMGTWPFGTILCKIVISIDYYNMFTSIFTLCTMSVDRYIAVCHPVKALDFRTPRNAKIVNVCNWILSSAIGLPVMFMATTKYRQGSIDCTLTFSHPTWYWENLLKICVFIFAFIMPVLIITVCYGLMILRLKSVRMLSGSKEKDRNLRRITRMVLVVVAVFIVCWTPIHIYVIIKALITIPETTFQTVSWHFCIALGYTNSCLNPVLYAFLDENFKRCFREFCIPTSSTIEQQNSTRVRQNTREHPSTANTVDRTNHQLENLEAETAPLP
Assay [4] concerns the target T1, Opioid receptors; mu/kappa/delta (Homo sapiens, UniProt P41145+P41143+P35372). The assay is described as follows: Opioid receptor activity in guinea pig ileum assay. The class given is tissue-based, Cavia porcellus. The following applies: target entry is the homologue from another species.
Assay [5] deals with T1, Opioid receptors; mu/kappa/delta. The assay is described as follows: ratio is kappa/mu/delta opioid receptors. The class given is protein assay. Summed up: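 The Ki ratio κ/μ/δ is taken from three binding assays. κ: [3H]bremazocine on guinea pig cerebellar membranes, with 100 nM DAMGO present. μ: [3H]DAMGO on rat forebrain membranes. δ: [3H]DPDPE on rat forebrain membranes.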

Kappa-type opioid receptor, sequence (P41144 whole entry): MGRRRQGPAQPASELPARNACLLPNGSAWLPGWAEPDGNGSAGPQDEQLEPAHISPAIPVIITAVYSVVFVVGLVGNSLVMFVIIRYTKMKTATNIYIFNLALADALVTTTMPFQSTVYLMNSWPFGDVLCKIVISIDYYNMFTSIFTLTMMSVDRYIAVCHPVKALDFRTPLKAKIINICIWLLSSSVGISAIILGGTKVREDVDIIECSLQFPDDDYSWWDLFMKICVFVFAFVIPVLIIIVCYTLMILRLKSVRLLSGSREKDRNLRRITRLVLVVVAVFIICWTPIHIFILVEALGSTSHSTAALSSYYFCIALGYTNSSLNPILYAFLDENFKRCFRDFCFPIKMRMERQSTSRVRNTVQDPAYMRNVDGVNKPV
T1 sequence (P35372 whole entry, looked up): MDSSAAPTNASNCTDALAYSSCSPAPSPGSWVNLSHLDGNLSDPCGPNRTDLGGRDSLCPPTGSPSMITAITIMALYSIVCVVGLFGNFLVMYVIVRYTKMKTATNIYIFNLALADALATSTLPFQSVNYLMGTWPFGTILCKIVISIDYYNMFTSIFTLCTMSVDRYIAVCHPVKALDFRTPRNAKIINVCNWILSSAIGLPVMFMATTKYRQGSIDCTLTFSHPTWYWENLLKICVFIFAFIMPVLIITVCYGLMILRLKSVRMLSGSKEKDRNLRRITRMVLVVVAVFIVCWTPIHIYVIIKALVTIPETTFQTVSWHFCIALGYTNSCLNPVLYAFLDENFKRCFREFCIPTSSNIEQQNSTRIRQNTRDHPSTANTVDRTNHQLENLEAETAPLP
T1 sequence (P41143 whole entry, looked up): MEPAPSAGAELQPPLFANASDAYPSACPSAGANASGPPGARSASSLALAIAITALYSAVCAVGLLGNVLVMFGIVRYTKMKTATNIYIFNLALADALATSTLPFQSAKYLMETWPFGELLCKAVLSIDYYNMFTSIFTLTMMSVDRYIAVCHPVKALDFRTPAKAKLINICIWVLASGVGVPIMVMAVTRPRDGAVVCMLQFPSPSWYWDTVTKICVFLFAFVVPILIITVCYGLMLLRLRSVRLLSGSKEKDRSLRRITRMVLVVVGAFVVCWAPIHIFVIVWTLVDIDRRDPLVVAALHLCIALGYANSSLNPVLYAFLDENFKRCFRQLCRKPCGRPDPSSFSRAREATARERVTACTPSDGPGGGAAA
T1 sequence (P41145 whole entry, looked up): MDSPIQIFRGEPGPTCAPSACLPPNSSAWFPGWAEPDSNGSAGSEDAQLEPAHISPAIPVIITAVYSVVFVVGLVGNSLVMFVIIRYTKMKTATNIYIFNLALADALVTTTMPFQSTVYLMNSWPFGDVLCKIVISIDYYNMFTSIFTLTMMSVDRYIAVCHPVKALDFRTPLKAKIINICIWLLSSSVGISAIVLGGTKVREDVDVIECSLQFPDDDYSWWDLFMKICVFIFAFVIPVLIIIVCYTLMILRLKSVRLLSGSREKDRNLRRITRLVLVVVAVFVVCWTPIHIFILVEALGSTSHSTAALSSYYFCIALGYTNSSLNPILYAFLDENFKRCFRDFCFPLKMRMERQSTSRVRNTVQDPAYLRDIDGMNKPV

On to `CC[C@H](C)[C@H](NC(=O)[C@H](CCCN=C(N)N)NC(=O)[C@H](CCCN=C(N)N)NC(=O)[C@H](CC(C)C)NC(=O)[C@H](Cc1ccccc1)NC(=O)CNC(=O)CNC(=O)[C@@H](N)Cc1ccc(O)cc1)C(=O)N[C@@H](CCCN=C(N)N)C(=O)N1CCC[C@H]1C(=O)N[C@@H](CCCCN)C(=O)N[C@@H](CC(C)C)C(=O)N[C@@H](CCCCN)C(N)=O`, for which the Ki is 3.88 nM in assay [1], 0.146 nM in assay [2] and 0.194 nM in assay [3]. This molecule also showed an IC50 in assay [4] of 0.24 nM.

With `CC[C@H](C)[C@H](NC(=O)[C@H](CCCN=C(N)N)NC(=O)[C@H](CCCN=C(N)N)NC(=O)[C@H](CC(C)C)NC(=O)[C@H](Cc1ccccc1)NC(=O)CNC(=O)C(C)(C)NC(=O)[C@@H](N)Cc1ccc(O)cc1)C(=O)N[C@@H](CCCN=C(N)N)C(=O)N1CCC[C@H]1C(=O)N[C@@H](CCCCN)C(=O)N[C@@H](CC(C)C)C(=O)N[C@@H](CCCCN)C(N)=O` (HELM PEPTIDE1{Y.[Aib].G.F.L.R.R.I.R.P.K.L.K.[am]}$$$$V2.0), the inhibitory constant (Ki) was found to be 50 nM in assay [2] and 10 nM in assay [3].

For the molecule `CC[C@H](C)[C@H](NC(=O)[C@H](CCCN=C(N)N)NC(=O)[C@H](CCCN=C(N)N)NC(=O)[C@H](CC(C)C)NC(=O)[C@H](Cc1ccccc1)NC(=O)C1CCC(NC(=O)[C@@H](N)Cc2ccc(O)cc2)CC1)C(=O)N[C@@H](CCCN=C(N)N)C(=O)N1CCC[C@H]1C(=O)N[C@@H](CCCCN)C(=O)N[C@@H](CC(C)C)C(=O)N[C@@H](CCCCN)C(N)=O` (stereo partly specified) (HELM PEPTIDE1{Y.[O=C(C1CCC(N[*:1])CC1)[*:2]].F.L.R.R.I.R.P.K.L.K.[am]}$$$$V2.0), the Ratio in assay [5] was 4.62 and 3.66. Further, the Ki in assay [1] was 1370 nM and 1910 nM; in assay [2] it was 13.4 nM and 9.1 nM; in assay [3], 275 nM and 117 nM. For the same molecule, the IC50 in assay [4] stood at 4090 nM.

One may read the Ki as the dissociation constant of the complex between target and ligand, obtained from inhibition or displacement. A higher Ki goes with a looser hold on the target. The IC50 is the concentration that inhibits the measured activity by half. Lower therefore signals inhibition by little substance.
